Measured values taken from ChEMBL document CHEMBL4513216, “Probing the Open Global Health Chemical Diversity Library for Multistage-Active Starting Points for Next-Generation Antimalarials” (ACS Infect Dis, 2020).

Assay: Toxicity liver stage against HepG2, at 10uM
Format: cell-based
Parameters: test concentration 10 uM, cell line HepG2-A16-CD81EGFP
Settings: human, HepG2-A16-CD81EGFP cells; read-out: INHIBITION
Outline: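 Uninfected HepG2-A16-CD81EGFP cells, 3 × 10^3 per well, 1536-well, plated on prespotted compound at 10 μM final, parasite-free screening media added to match infected plates; puromycin 10 μM positive, DMSO 0.5% negative; run in parallel with 48 h PbLuc assay at 37 °C, 5% CO2; viability by CellTiter-Glo luminescence, normalized to controls.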

Structure (SMILES)	cytotoxicity at 10 µM
COc1nonc1NCn1nc(C)cc1C	-15%
CC(CNC(=O)Nc1ccc(C#N)cc1)N1CCc2ccccc21 (configuration not stated)	-5.71%
Cc1cc2nc(CO[C@H]3CN(C4CCCCC4)C[C@H]3F)[nH]c2cc1C	-17.5%
Cc1ccc(S(=O)(=O)n2ccn(C(=O)CC(C)C)c2=O)cc1	11.2%
Cc1ccccc1NC(=O)Nc1cc(N2CCCC2)ncn1	-7.73%
CN(C)S(=O)(=O)N1CCC(Oc2cccnn2)CC1	3.05%
CC(C)C(=O)N1CCN(C(=O)N(C)C)CC2(CC(=O)N(C)C2)C1 (configuration not stated)	-21%
CC(C)=CCC/C(C)=C\CNCc1ccco1	-12.6%
CCOC(=O)N1CCN(C(=O)c2sc(-c3ccccc3F)nc2C)CC1	20%
Cc1c(Br)cnn1C(C)C(=O)Nc1nncs1 (configuration not stated)	-4.61%
COc1c(C2SCC(=O)Nc3[nH]ncc32)cc2c(c1OC)OCO2 (configuration not stated)	0.219%
Cc1ccnc(NC(=O)c2cccc(OCc3nnnn3C)c2)c1	-0.319%
Cn1cccc1C(=O)NCc1ccnc(C2CCCOC2)n1 (configuration not stated)	3.41%
Cn1cc(CN2CCC(c3cc(CCO)[nH]n3)C2)cn1 (configuration not stated)	3.19%
CC(C)N1CCC2(CC1)C[C@@H](O)[C@H](c1ccccc1)NC2=O	-16.7%
CN(C)C(=O)c1cn[nH]c1C1(C)CCCN(Cc2ccccn2)C1 (configuration not stated)	4.68%
CC1(C(=O)N2CCOCC2)CN(Cc2c[nH]cn2)CCO1 (configuration not stated)	-4.61%
O[C@@H]1CN(Cc2ccncc2)C[C@H]1Oc1ccccc1	-1.44%
O=C(Cn1c(=O)n(Cc2ccco2)c2ncccc21)NC1CC1	-6.33%
COc1ncc(C2(O)CCN(Cc3cc(F)cc(F)c3)CC2)c(OC)n1	0.331%
O=C(N[C@@H]1CN(Cc2ccc3cc[nH]c3c2)C[C@H]1O)c1cnccn1	-8.22%

Structure (SMILES)	cytotoxicity at 10 µM
Cn1nc(C2CCCN2)c2c(C(=O)NC3CC3)cc(C3CC3)nc21 (configuration not stated)	15.3%
O=C(O)c1ccccc1CN1CCC2(Cc3ccccc3CNC2=O)C1 (configuration not stated)	8.21%
CCCC(=O)N1Cc2ccccc2CC2(CCN(C)C2)C1 (configuration not stated)	2.71%
CCNc1ncnc2c1CN(C1CCCNCC1)C(=O)CN2C (configuration not stated)	5.5%
Cc1cc(C2CCCN2C(=O)c2ccc(OCC(N)=O)cc2)no1 (configuration not stated)	-43.9%
O=C(NC1CCN(CC2CCCC2)C1)N1CCC(OCC2CC2)CC1 (configuration not stated)	9.86%
Cn1cnc(S(=O)(=O)N2CCCc3cccc(F)c32)c1Cl	-4.63%
CC(=O)Nc1ccc(CNCC(O)c2ccccc2)cc1 (configuration not stated)	-10.1%
COc1ccc2c(c1)CCCN(CC(=O)NCC1CCCO1)C2 (configuration not stated)	-12%
CCc1ccc(CNC(=O)Nc2cc(C)on2)s1	-11.6%
O=C(CN1CCc2cncnc2C1)N1CCc2sccc2C1	11.9%
O=C(NC1CCN(c2ncccn2)CC1)c1sccc1C1CC1	-5.75%
Cc1ccc(S(=O)(=O)NCCc2cccnc2)cc1C	0.645%
N#CCc1ccc(NC(=O)CNc2ccc(Br)cc2F)cc1	0.997%
CN(CCn1cccn1)C1CCCN(Cc2noc(C3CC3)n2)C1 (configuration not stated)	15%
CC(=O)NCc1ccc(C(=O)N2CCCC(n3cncn3)C2)o1 (configuration not stated)	17.1%
O=C(O)CCN(Cc1ccc(F)c(F)c1)C(=O)C1CC1	1.04%
O=C(CCN1CCC(c2cc3ccccc3[nH]2)CC1)N1CCOCC1	-3.81%
Cc1csc(CCCNC(C)CC(=O)Nc2ccc(F)cc2)n1 (configuration not stated)	1.52%
O=C(O)c1ccc(CCNC(=O)C2(O)Cc3ccccc3C2)cc1	3.69%
COc1cccc(CNCCc2cc(F)cc3c2OCOC3)c1	-23.1%

Structure (SMILES)	cytotoxicity at 10 µM
CNC(=O)CNCC1(O)CCCN(Cc2ccc(F)c(F)c2)C1=O (configuration not stated)	-9.88%
CSCC(=O)N[C@H]1CN(Cc2c(C)noc2C)C[C@@H]1C(C)C	5.4%
Cc1nc(C(C)NC(=O)c2cn(Cc3ccc(Cl)cc3)nn2)n[nH]1 (configuration not stated)	10.2%
Cc1nsc(NC(=O)NC2CCCN(C)C2)n1 (configuration not stated)	-17.1%
CCN1CCC(CC(=O)NC[C@H]2CCc3ccccc3O2)CC1	-28.4%
Cc1nnc(CNC(=O)[C@@H]2C[C@H](NC(=O)C(C)(C)C)CN2C)[nH]1	1.76%
Cc1ccc(C)c(-n2cc(CN3CC[C@@H](O)C3)c(-c3ccccc3)n2)c1	-6.77%
COc1ccc(CN2CCN(CC3CC3)[C@@H]3CS(=O)(=O)C[C@@H]32)cc1C	-1.95%
COCC(=O)N1CCCC(C(=O)N(C)CCCc2cnn(C)c2)C1 (configuration not stated)	-137%
Cn1ccc2ccc(C(=O)N3CCN(C(=O)N4CCOCC4)CC3)cc21	-21.1%
Cc1noc(C)c1CN1CC2(CCN(C(=O)c3cscn3)CC2)CC1=O	-8.86%
COc1ccc(-n2nnc(C(=O)NC(C)C)c2C2CC2)cc1	-14.7%
O=C1CCC(=O)N1c1nn(Cc2ccc(F)cc2)cc1Cl	-13.2%
O=C(Cc1ccsc1)N1CCC(n2nc(-c3ccco3)ccc2=O)CC1	-8.98%
CCn1cc(CN2CCCN(C(=O)CCN3CCCC3=O)CC2)cn1	0.428%
Cc1ccsc1CNC(=O)CCc1c(C)nc2cc(O)nn2c1C	-7.01%
CC1CCN(CCNC(=O)c2scnc2Cl)CC1	-4.2%
COc1c(CNC2CCN(c3ccccn3)CC2)c(C(C)C)nn1C	-8.06%
O=C(Nc1cccc(CNCc2cccnc2)c1)C1CCCC1	-9.27%
CCCc1nc(C(C)(C)NC(=O)C2CC(=O)N(C3CC3)C2)no1 (configuration not stated)	-4.41%
CCc1nc(C2CCCN2C(=O)CCc2nc(C(C)(C)C)no2)no1 (configuration not stated)	-0.819%

Structure (SMILES)	cytotoxicity at 10 µM
Cc1nccn1C1CCCN(C(=O)COC2CCCC2)C1 (configuration not stated)	-10.5%
Cc1cnn(CC(=O)N2CCC(Nc3ccc(C)nn3)CC2)c1	-21.2%
Cc1cc(CN2CCCC(c3cc(C(F)(F)F)[nH]n3)C2)no1 (configuration not stated)	-0.674%
NC(=O)CN1CCCN(C(=O)Cc2ccc3c(c2)OCCO3)CC1	0.169%
Cc1cc(NC(=O)NCC2COc3ccccc3C2)no1 (configuration not stated)	-9.47%
Cc1cn2c(n1)CCC(NC(=O)c1[nH]ncc1Br)C2 (configuration not stated)	-6.49%
FC(F)(F)COCCN1CCOC(Cn2cccn2)C1 (configuration not stated)	-6.1%
O=C(O)c1cc(S(=O)(=O)Nc2cc(F)cc(F)c2)cc2c1OCCO2	-12.6%
Cc1nc(C)n(CC2CCCN2CC(=O)Nc2cc(C)on2)n1 (configuration not stated)	-2.11%
c1cc(CNCC2CNc3ccnn3C2)cc(OC2CCCCC2)n1 (configuration not stated)	-8.78%
O=C(c1cccc2c1OCCO2)N1CCCC1Cn1cccn1 (configuration not stated)	-10.7%
Cc1cnc2c(S(=O)(=O)NCC3CCS(=O)(=O)C3)cccc2c1 (configuration not stated)	-7.52%
COc1ccc(CC(=O)N2CCN(c3nccn3C)CC2)cc1	5.06%
CN(C)CCOCC1CN(C(=O)c2ccnnc2)Cc2ccnn2C1 (configuration not stated)	7.89%
Cc1nc(C)c(C(=O)N2CCc3nc4c(C)csc4c(=O)n3CC2)s1	4.11%
O=C1[C@H]2CN(CC3CC3)C[C@H]2CN1Cc1cccc(F)c1	5.56%
CC(C)C(=O)N1CCCC(c2cc(C(F)F)n3ncnc3n2)C1 (configuration not stated)	1.18%
O=C(NCCCN1CCOCC1)c1ccn(-c2ccc3ccccn23)n1	5.17%
CC(C)Cc1cc(CN2C[C@@H]3CC[C@H]2CN(Cc2cscn2)C3)n[nH]1	-2.03%
